Measured values from ChEMBL document CHEMBL1122032, “Dopaminergic activity of substituted 6-chloro-1-phenyl-2,3,4,5-tetrahydro-1H-3-benzazepines” (J Med Chem, 1982).
Calls of active or inactive are those of the source. No cut-off for these calls is given here.

Experiments:
[1] = species: Canis familiaris; assay: Renal blood flow was measured in dogs; Highly significant activity; type: functional, organism-based; details: Canis lupus familiaris; Kidney
[2] = species: Rattus norvegicus; assay: Adenylase cyclase activity in rat striatal membranes at the concentration of 10e-5; type: functional; details: Striatum, Membrane
[3] = system: Rattus norvegicus; assay: Central dopaminergic activity against contralateral rotation(1000) in lesioned rats(po) in 2 h; type: functional
In short: (§1)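 Oral dosing in rats with substantia nigra lesions, scoring contralateral rotations. RD1000 is the minimum dose producing 1000 turns in 2 h.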

[4] = species: Rattus norvegicus; assay: Adenylase cyclase activity in rat striatal membranes at the concentration of 10e-7; type: functional; details: Striatum, Membrane
[5] = species: Canis familiaris; assay: Renal vascular resistance was calculated as the ratio of the mean arterial blood pressure / mean renal blood flow; Highly significant activity; type: functional, organism-based; details: Canis lupus familiaris
[6] = system: Rattus norvegicus; assay: Central dopaminergic activity for minimum concentration which produced 500 rotations(ip) in 2 h; type: functional
In short: (§2)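 Rats with substantia nigra lesions scored for contralateral rotation after intraperitoneal dosing (routine), oral dosing for selected compounds, or intracaudal administration for intrinsic activity. RD500 and RD1000 are the minimum doses giving 500 and 1000 turns, respectively, in 2 h.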

[7] = Selectivity ratio of compound as ratio of ED15 relative to mean arterial blood pressure(MABP) ED20; type: functional
In short: (§3)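 Secondary renal screen in anesthetized dogs: cumulative dose-response by infusing drug at progressively increasing rates, 5 min per dose level. RVR ED15 is the average minimum cumulative dose lowering RVR by 15%; maximum effect is the average maximum % fall in RVR. Selectivity ratios are separations between RVR ED15 and doses giving 30% change in iliac vascular resistance, 20% in MABP, 20% in HR.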

[8] = species: Canis familiaris; assay: Renal vascular resistance was calculated as the ratio of the mean arterial blood pressure / mean renal blood flow; Significant activity; type: functional, organism-based; details: Canis lupus familiaris
[9] = system: Canis familiaris; assay: Compound was evaluated for determining renal vascular resistance(iv) in dogs; type: functional, Canis lupus familiaris; in short: as §3
[10] = Selectivity ratio of compound as ED15 relative to heart rate(HR) ED20; type: functional; in short: as §3
[11] = species: Canis familiaris; assay: Renal blood flow was measured in dogs; Significant activity; type: functional, organism-based; details: Canis lupus familiaris; Kidney
[12] = species: Canis familiaris; assay: Compound was evaluated for average maximum percent decrease in renal vascular resistance in dogs; type: functional, Canis lupus familiaris; in short: as §3
[13] = system: Rattus norvegicus; assay: Central dopaminergic activity for minimum concentration which produced 500 rotations at the dose of 10 mg/kg (i.p.) in 2 h; I=Inactive; type: functional, organism-based; parameters: dose 10 mg/kg; in short: as §2
[14] = Selectivity ratio of Compound as ratio of ED15 relative to iliac vascular resistance(IVR) ED30; type: functional; in short: as §3
[15] = species: Rattus norvegicus; assay: Adenylase cyclase activity in rat striatal membranes at the concentration of 10e-6; type: functional; details: Striatum, Membrane
[16] = system: Rattus norvegicus; assay: Central dopaminergic activity against contralateral rotation(1000) in lesioned rats at the dose of 10 mg/kg (p.o.) in 2 h; type: functional; details: route oral; in short: as §1
[17] = species: Canis familiaris; assay: Renal vascular resistance was calculated as the ratio of the mean arterial blood pressure / mean renal blood flow; I=Inactive; type: functional, organism-based; details: Canis lupus familiaris
[18] = species: Canis familiaris; assay: Renal blood flow was measured in dogs; I=Inactive; type: functional, organism-based; details: Canis lupus familiaris; Kidney
[19] = system: Rattus norvegicus; assay: Central dopaminergic activity against contralateral rotation(1000) in lesioned rats at the dose of 6 mg/kg (p.o.) in 2 h; I=Inactive
[20] = system: Rattus norvegicus; assay: Central dopaminergic activity for minimum concentration which produced 500 rotations at the dose of 2.0 mg/kg (i.p.) in 2 h; I=Inactive; type: functional, organism-based; parameters: dose 2 mg/kg; in short: as §2
[21] = system: Rattus norvegicus; assay: Central dopaminergic activity for minimum concentration which produced 500 rotations at the dose of 10 mg/kg (i.p.) in 2 h; type: functional; details: route intraperitoneal; in short: as §2
[22] = system: Rattus norvegicus; assay: Central dopaminergic activity against contralateral rotation(1000) in lesioned rats(po) in 2 hr at 10 mg/kg; I=Inactive; type: functional, organism-based; parameters: dose 10 mg/kg; in short: as §1

| DA response [2] | DA response [15] | Compound | RBF [1] | RVR [5] | RD500 [6] | RVR [17] | RBF [18] | also measured |
| --- | --- | --- | --- | --- | --- | --- | --- | --- |
| 96% |  | Br.C=CCN1CCc2c(cc(O)c(O)c2Cl)C(c2cccc(C)c2)C1 (configuration not stated) | Highly significant activity | Significant activity | 0.04 mg/kg |  |  | RD1000 [3]: 3 mg/kg; DA response [4]: 86% |
|  |  | Br.Oc1cc2c(c(Cl)c1O)CCNCC2c1cc(Cl)c(O)c(Cl)c1 (configuration not stated) |  |  |  |  |  | Ratio [7]: >37; RVR [8]: Significant activity; RVR ED15 [9]: 0.165 mg/kg; Ratio [10]: >37; RBF [11]: Significant activity; Decrease RVR [12]: 18%; RD500 [13]: inactive; Ratio [14]: > 37 |
| 90% | 82% | Br.Oc1cc2c(c(Cl)c1O)CCNCC2c1cccc(Cl)c1 (configuration not stated) | Highly significant activity |  | 0.3 mg/kg | inactive |  | RD1000 [16]: 602 turns/2 h |
|  |  | Br.C=CCN1CCc2c(cc(O)c(O)c2Cl)C(c2ccc(Cl)c(O)c2)C1 (configuration not stated) | Highly significant activity |  |  |  |  | Ratio [7]: >319; RVR [8]: Significant activity; RVR ED15 [9]: 0.019 mg/kg; Ratio [10]: >319; Decrease RVR [12]: 39%; RD500 [13]: inactive |
| 68% | 52% | Br.Oc1cc2c(c(Cl)c1O)CCNCC2c1ccc(Cl)cc1 (configuration not stated) |  |  | 3.4 mg/kg | inactive | inactive |  |
|  |  | Oc1cc2c(c(Cl)c1O)CCN(Cc1ccco1)CC2c1cccc(Cl)c1 (configuration not stated) |  |  |  | inactive |  | RD1000 [19]: inactive; RBF [11]: Significant activity |
|  |  | Cc1cccc(C2CN(Cc3ccco3)CCc3c2cc(O)c(O)c3Cl)c1 (configuration not stated) |  |  |  | inactive | inactive | RD500 [20]: inactive |
| 42% | 23% | Br.Cc1ccc(C2CNCCc3c2cc(O)c(O)c3Cl)cc1 (configuration not stated) |  |  |  | inactive | inactive | Contralateral turns in 2 h [21]: 420 turns/2 h |
| 14% | 15% | Br.Cc1cccc(C2CN(C)CCc3c2cc(O)c(O)c3Cl)c1 (configuration not stated) |  |  | 0.041 mg/kg | inactive | inactive | RD1000 [3]: 2 mg/kg |
|  |  | CC(=O)Oc1cc2c(c(Cl)c1OC(C)=O)CCNCC2c1ccccc1 (configuration not stated) | Highly significant activity | Significant activity |  |  |  |  |
|  |  | COc1ccc(CN2CCc3c(cc(O)c(O)c3Cl)C(c3ccccc3)C2)cc1 (configuration not stated) | Highly significant activity | Significant activity |  |  |  | RD500 [13]: inactive |
|  |  | CC(=O)Oc1cc2c(c(Cl)c1OC(C)=O)CCN(C)CC2c1ccccc1.Cl (configuration not stated) |  |  | 0.025 mg/kg | inactive | inactive | RD1000 [3]: 2.2 mg/kg |
|  |  | NCCc1ccc(O)c(O)c1 [DOPAMINE] | Active | Active |  |  |  | Ratio [7]: 113; RVR ED15 [9]: 0.0027 mg/kg; Ratio [10]: 141; Decrease RVR [12]: 36%; Ratio [14]: 56 |
|  |  | C=CCN1CCc2c(cc(OC(C)=O)c(OC(C)=O)c2Cl)C(c2ccccc2)C1.Cl (configuration not stated) |  |  | 0.03 mg/kg |  |  | RD1000 [22]: inactive |
| 94% |  | Br.Cc1cccc(C2CNCCc3c2cc(O)c(O)c3Cl)c1 (configuration not stated) | Highly significant activity | Significant activity | 0.47 mg/kg |  |  | Ratio [7]: >6072; RVR ED15 [9]: 0.015 mg/kg; Ratio [10]: 7; Decrease RVR [12]: 56%; DA response [4]: 76%; Ratio [14]: 1 |
| 90% | 85% | Br.CCCCN1CCc2c(cc(O)c(O)c2Cl)C(c2ccccc2)C1 (configuration not stated) |  |  |  | inactive | inactive | Contralateral turns in 2 h [21]: 611 turns/2 h |
